Test results from ChEMBL document CHEMBL5247578, “Effective synthesis of benzimidazoles-imidazo[1,2-a]pyrazine conjugates: A comparative study of mono-and bis-benzimidazoles for antitumor activity” (Eur J Med Chem, 2019).

Assays:
786-0 [1] = experiment: Antiproliferative activity against human 786-0 cells assessed as cell growth at 0.00000001 M incubated for 48 hrs by SRB assay relative to control; format: functional; details: dose 10 nM, read-out: Activity
Summary of the method: (§1)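 NCI-60 five-dose screen over 10^-4–10^-8 M (10-fold dilutions). Cells grown in RPMI 1640 with 5% FBS and 2 mM L-glutamine, seeded at 5,000–40,000 cells/well and preincubated 24 h. Drug from DMSO stock, 48 h at 37 °C, 5% CO2. Adherent cells TCA-fixed and stained with 0.4% SRB; A515 read. Percent growth = (Ti−Tz)/(C−Tz)×100, or (Ti−Tz)/Tz×100 when Ti<Tz.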

SF-295 = experiment: Antiproliferative activity against human SF-295 cells assessed as cell growth at 0.000001 M incubated for 48 hrs by SRB assay relative to control; format: functional; details: read-out: Activity
SW-620 = experiment: Antiproliferative activity against human SW620 cells assessed as cell growth at 0.00000001 M incubated for 48 hrs by SRB assay relative to control; format: functional; details: dose 10 nM, read-out: Activity
BT-549 = experiment: Antiproliferative activity against human BT-549 cells assessed as cell growth inhibition by measuring lethal concentration incubated for 48 hrs by sulforhodamine B assay; format: functional; details: read-out: LC50 (the source's name)
SK-MEL-5 [2] = experiment: Antiproliferative activity against human SK-MEL-5 cells assessed as cell growth at 0.00001 M incubated for 48 hrs by SRB assay relative to control; format: functional; details: read-out: Activity
Malme-3M = experiment: Antiproliferative activity against human Malme-3M cells assessed as cell growth at 0.000001 M incubated for 48 hrs by SRB assay relative to control; format: functional; details: read-out: Activity
NCI-H322M [3] = experiment: Antiproliferative activity against human NCI-H322M cells assessed as cell growth at 0.00001 M incubated for 48 hrs by SRB assay relative to control; format: functional; details: read-out: Activity
TK-10 = experiment: Antiproliferative activity against human TK-10 cells assessed as cell growth at 0.0001 M incubated for 48 hrs by SRB assay relative to control; format: functional; details: read-out: Activity
CCRF-CEM = experiment: Antiproliferative activity against human CCRF-CEM cells assessed as cell growth at 0.0001 M incubated for 48 hrs by SRB assay relative to control; format: functional; details: read-out: Activity; summary of the method: as §1
RXF 393 = experiment: Growth inhibition against human RXF 393 cells incubated for 48 hrs by sulforhodamine B assay; format: functional
T47D = experiment: Antiproliferative activity against human T47D cells assessed as cell growth at 0.0000001 M incubated for 48 hrs by SRB assay relative to control; format: functional; details: dose 100 nM, read-out: Activity
OVCAR-4 = experiment: Antiproliferative activity against human OVCAR-4 cells assessed as cell growth at 0.00000001 M incubated for 48 hrs by SRB assay relative to control; format: functional; details: dose 10 nM, read-out: Activity
MCF7 = experiment: Antiproliferative activity against human MCF7 cells assessed as cell growth at 0.0001 M incubated for 48 hrs by SRB assay relative to control; format: functional; details: read-out: Activity
SNB-19 = experiment: Antiproliferative activity against human SNB-19 cells assessed as cell growth inhibition by measuring lethal concentration incubated for 48 hrs by sulforhodamine B assay; format: functional; details: read-out: LC50 (the source's name)
Summary of the method: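 NCI-60 five-dose screen (10^-4 to 10^-8 M, 10-fold dilutions; DMSO stocks). Cells in RPMI 1640 with 5% FBS and 2 mM L-glutamine, preincubated 24 h, then exposed 48 h at 37 °C, 5% CO2. Fixed with cold TCA, stained with 0.4% SRB, absorbance read at 515 nm. Time-zero plates used as reference. LC50 taken from [(Ti-Tz)/Tz]×100 […].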

HCT-15 = experiment: Antiproliferative activity against human HCT-15 cells assessed as cell growth inhibition by measuring lethal concentration incubated for 48 hrs by sulforhodamine B assay; format: functional; details: read-out: LC50 (the source's name)
UO-31 = experiment: Growth inhibition against human UO-31 cells assessed as total growth inhibitory concentration incubated for 48 hrs by sulforhodamine B assay; format: functional
ACHN [4] = experiment: Growth inhibition against human ACHN cells incubated for 48 hrs by sulforhodamine B assay; format: functional
M14 [5] = experiment: Antiproliferative activity against human M14 cells assessed as cell growth at 0.000001 M incubated for 48 hrs by SRB assay relative to control; format: functional; details: read-out: Activity
SK-MEL-2 = experiment: Antiproliferative activity against human SK-MEL-2 cells assessed as cell growth inhibition by measuring lethal concentration incubated for 48 hrs by sulforhodamine B assay; format: functional; details: read-out: LC50 (the source's name)
SNB-75 = experiment: Antiproliferative activity against human SNB-75 cells assessed as cell growth at 0.0000001 M incubated for 48 hrs by SRB assay relative to control; format: functional; details: dose 100 nM, read-out: Activity
Calf thymus DNA = experiment: Displacement of ethidium bromide from calf thymus DNA assessed as Stern-Volmer quenching constant upto 85 uM by fluorescence based spectroscopic analysis; format: nucleic-acid assay; details: Bos taurus
M14 [6] = experiment: Antiproliferative activity against human M14 cells assessed as cell growth at 0.00000001 M incubated for 48 hrs by SRB assay relative to control; format: functional; details: dose 10 nM, read-out: Activity
SK-MEL-5 [7] = experiment: Growth inhibition against human SK-MEL-5 cells assessed as total growth inhibitory concentration incubated for 48 hrs by sulforhodamine B assay; format: functional
NCI-H322M [8] = experiment: Antiproliferative activity against human NCI-H322M cells assessed as cell growth inhibition by measuring lethal concentration incubated for 48 hrs by sulforhodamine B assay; format: functional; details: read-out: LC50 (the source's name)
NCI-H23 = experiment: Antiproliferative activity against human NCI-H23 cells assessed as cell growth inhibition by measuring lethal concentration incubated for 48 hrs by sulforhodamine B assay; format: functional; details: read-out: LC50 (the source's name)
NCI-H522 [9] = experiment: Growth inhibition against human NCI-H522 cells incubated for 48 hrs by sulforhodamine B assay; format: functional
HCC 2998 = experiment: Antiproliferative activity against human HCC 2998 cells assessed as cell growth inhibition by measuring lethal concentration incubated for 48 hrs by sulforhodamine B assay; format: functional; details: read-out: LC50 (the source's name)
CAKI-1 = experiment: Antiproliferative activity against human CAKI-1 cells assessed as cell growth at 0.00000001 M incubated for 48 hrs by SRB assay relative to control; format: functional; details: dose 10 nM, read-out: Activity; summary of the method: as §1
UACC-62 = experiment: Antiproliferative activity against human UACC-62 cells assessed as cell growth at 0.0000001 M incubated for 48 hrs by SRB assay relative to control; format: functional; details: dose 100 nM, read-out: Activity
NCI-H322M [10] = experiment: Antiproliferative activity against human NCI-H322M cells assessed as cell growth at 0.00000001 M incubated for 48 hrs by SRB assay relative to control; format: functional; details: dose 10 nM, read-out: Activity
NCI-H522 [11] = experiment: Growth inhibition against human NCI-H522 cells assessed as total growth inhibitory concentration incubated for 48 hrs by sulforhodamine B assay; format: functional
HL-60 = experiment: Growth inhibition against human HL-60 cells assessed as total growth inhibitory concentration incubated for 48 hrs by sulforhodamine B assay; format: functional
NCI-H522 [12] = experiment: Antiproliferative activity against human NCI-H522 cells assessed as cell growth at 0.0000001 M incubated for 48 hrs by SRB assay relative to control; format: functional; details: dose 100 nM, read-out: Activity
786-0 [13] = experiment: Antiproliferative activity against human 786-0 cells assessed as cell growth at 0.00001 M incubated for 48 hrs by SRB assay relative to control; format: functional; details: read-out: Activity; summary of the method: as §1
ACHN [14] = experiment: Antiproliferative activity against human ACHN cells assessed as cell growth at 0.000001 M incubated for 48 hrs by SRB assay relative to control; format: functional; details: read-out: Activity; summary of the method: as §1

| SMILES | growth at 0.01 µM (786-0 [1]) [%] | growth at 1 µM (SF-295) [%] | growth at 0.01 µM (SW-620) [%] | CC50 (BT-549) [µM] | growth at 10 µM (SK-MEL-5 [2]) [%] | growth at 1 µM (Malme-3M) [%] | growth at 10 µM (NCI-H322M [3]) [%] | growth at 100 µM (TK-10) [%] | growth at 100 µM (CCRF-CEM) [%] | GI50 (RXF 393) [µM] | growth at 0.1 µM (T47D) [%] | growth at 0.01 µM (OVCAR-4) [%] | growth at 100 µM (MCF7) [%] | CC50 (SNB-19) [µM] | CC50 (HCT-15) [µM] | TGI (UO-31) [µM] | GI50 (ACHN [4]) [µM] | growth at 1 µM (M14 [5]) [%] | CC50 (SK-MEL-2) [µM] | growth at 0.1 µM (SNB-75) [%] | other results |
| --- | --- | --- | --- | --- | --- | --- | --- | --- | --- | --- | --- | --- | --- | --- | --- | --- | --- | --- | --- | --- | --- |
| COc1ccc(-c2cn3ccnc3c(-c3ccc4ncn(C5CCCCC5)c4c3)n2)cc1 | 87 | 18 | 98 | > 100 | -40 | 53 | 53 | -3 | 22 | 1.3 | 86 | 96 | 24 | > 100 | > 100 | > 100 | 0.692 | 38 | > 100 | 82 | KSV (Calf thymus DNA): 0.82 10^4/M; growth at 0.01 µM (M14 [6]): 99%; TGI (SK-MEL-5 [7]): 3.2 µM; CC50 (NCI-H322M [8]): > 100 µM; CC50 (NCI-H23): > 100 µM; GI50 (NCI-H522 [9]): 0.424 µM; CC50 (HCC 2998): > 100 µM; growth at 0.01 µM (CAKI-1): 88%; growth at 0.1 µM (UACC-62): 90%; growth at 0.01 µM (NCI-H322M [10]): 92%; TGI (NCI-H522 [11]): 6.15 µM; TGI (HL-60): 5.05 µM; growth at 0.1 µM (NCI-H522 [12]): 87%; growth at 10 µM (786-0 [13]): -32%; growth at 1 µM (ACHN [14]): 40% |
| c1ccc(Cn2cnc3ccc(-c4nc(-c5ccc6c(c5)ncn6C5CCCCC5)cn5ccnc45)cc32)cc1 | 86 | 74 | 100 | 5.96 | -90 | 91 | 8 | 13 | 9 | 1.22 | 95 | 94 | 8 | > 100 | > 100 | 4.55 | 3.08 | 65 | > 100 | 82 | KSV (Calf thymus DNA): 0.74 10^4/M; growth at 0.01 µM (M14 [6]): 87%; TGI (SK-MEL-5 [7]): 2.96 µM; CC50 (NCI-H322M [8]): > 100 µM; CC50 (NCI-H23): 1.33 µM; GI50 (NCI-H522 [9]): 2.03 µM; CC50 (HCC 2998): 6.12 µM; growth at 0.01 µM (CAKI-1): 87%; growth at 0.1 µM (UACC-62): 90%; growth at 0.01 µM (NCI-H322M [10]): 97%; TGI (NCI-H522 [11]): 5.09 µM; TGI (HL-60): 6.65 µM; growth at 0.1 µM (NCI-H522 [12]): 90%; growth at 10 µM (786-0 [13]): 4%; growth at 1 µM (ACHN [14]): 87% |
